Data set [1] has as its target T1, Free fatty acid receptor 1 (Homo sapiens, UniProt O14842). Nature of the data set: Agonist activity at human GPR40 expressed in CHOA12 cells assessed as induction of Ca2+ mobilization by FLIPR assay. It counts as functional, cell-based. (Calcium flux is commonly read through the fluorescence of an indicator in the cells.)
The target in data set [2] is T1, Free fatty acid receptor 1. Nature of the data set: Agonist activity at human GPR40 expressed in CHOA12 cells assessed as induction of Ca2+ mobilization at 8.3 uM by FLIPR assay relative to compound 2. It counts as functional, cell-based.
Data set [3] concerns the target T2, Peroxisome proliferator-activated receptor gamma (Homo sapiens, UniProt P37231).
T2 sequence (P37231 whole entry): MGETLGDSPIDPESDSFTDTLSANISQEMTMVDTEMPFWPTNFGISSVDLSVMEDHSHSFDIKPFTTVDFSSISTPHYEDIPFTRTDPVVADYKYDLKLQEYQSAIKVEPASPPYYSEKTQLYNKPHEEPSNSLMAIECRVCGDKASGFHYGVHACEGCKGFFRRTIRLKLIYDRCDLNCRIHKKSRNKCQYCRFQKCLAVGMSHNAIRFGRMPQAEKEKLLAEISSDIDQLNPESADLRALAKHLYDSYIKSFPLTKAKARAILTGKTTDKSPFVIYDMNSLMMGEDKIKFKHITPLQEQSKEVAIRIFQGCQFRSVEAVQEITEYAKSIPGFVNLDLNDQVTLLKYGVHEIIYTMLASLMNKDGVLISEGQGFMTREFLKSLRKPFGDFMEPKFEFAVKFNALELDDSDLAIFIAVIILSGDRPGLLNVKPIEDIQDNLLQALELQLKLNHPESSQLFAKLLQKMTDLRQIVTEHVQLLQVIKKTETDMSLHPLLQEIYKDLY
As to the kind of experiment: Agonist activity at PPARgamma (unknown origin).

The subject of data set [4] is Liver. As to the kind of experiment: Stability in human liver microsomes assessed as parent compound remaining at 1 to 3 uM incubated for 20 mins in presence NADPH measured up to 90 mins by LC/MS/MS analysis. It counts as ADME, microsome. As to conditions: microsomes, 20 min, 3 µM. The essentials:
(§1)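 Human or rat liver microsomal incubations. The read-outs were % parent remaining, % D-ring dealkylation metabolites, % GSH adducts, and half-life (min). The metabolites followed were CYP450-mediated oxidative de-alkylation products (phenols) and GSH conjugates.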

Data set [5] deals with Liver. As to the kind of experiment: Half life in human liver microsomes at 1 to 3 uM incubated for 20 mins in presence NADPH measured up to 90 mins by LC/MS/MS analysis. The class given is ADME, microsome. To be noted: microsomes, 20 min, 3 µM.
The subject of data set [6] is Liver. As to the kind of experiment: Stability in rat liver microsomes assessed as parent compound remaining at 1 to 3 uM incubated for 20 mins in presence NADPH measured up to 90 mins by LC/MS/MS analysis. The class given is ADME, microsome. To be noted: microsomes, 20 min, 3 µM. An outline of the steps: as §1
(In general: Liver microsomes are a subcellular fraction often used to study metabolism.)

The test system of data set [7] is Liver. Nature of the data set: Half life in rat liver microsomes at 1 to 3 uM incubated for 20 mins in presence NADPH measured up to 90 mins by LC/MS/MS analysis. The class given is ADME, microsome. To be noted: microsomes, 20 min, 3 µM.
The nature of data set [8]: Half life in CD1 mouse at 1 mg/kg, iv administered as bolus dose or 1 mg/kg, po administered as single dose measured up to 24 hrs post dose by LC-MS/MS analysis. It counts as ADME, organism-based. To be noted: in vivo.
Data set [9] in a line: Clearance in CD1 mouse at 1 mg/kg, iv administered as bolus dose or 1 mg/kg, po administered as single dose measured up to 24 hrs post dose by LC-MS/MS analysis. It counts as ADME, organism-based. To be noted: in vivo.
Data set [10] in a line: Volume of distribution at steady state in CD1 mouse at 1 mg/kg, iv via bolus dose or 1 mg/kg, po administered as single dose measured up to 24 hrs post dose by LC-MS/MS analysis. It counts as ADME, organism-based. To be noted: in vivo, read-out: Vdss.
Data set [11] in a line: Cmax in Sprague-Dawley rat at 3 mg/kg, po administered as single dose measured up to 24 hrs post dose by LC-MS/MS analysis. The class given is ADME, organism-based. Also noted: dose 3 mg/kg, route oral. To be noted: in vivo.
Data set [12] in a line: Tmax in Sprague-Dawley rat at 3 mg/kg, po administered as single dose measured up to 24 hrs post dose by LC-MS/MS analysis. It counts as ADME, organism-based. To be noted: in vivo.
Data set [13] is described as follows: Half life in Sprague-Dawley rat at 1 mg/kg, iv administered as single dose measured up to 24 hrs post dose by LC-MS/MS analysis. It counts as ADME, organism-based. As to conditions: in vivo.
Data set [14] can be described thus: Clearance in Sprague-Dawley rat at 1 mg/kg, iv administered as single dose measured up to 24 hrs post dose by LC-MS/MS analysis. It counts as ADME, organism-based. To be noted: in vivo.
The nature of data set [15]: Volume of distribution at steady state in Sprague-Dawley rat at 1 mg/kg, iv administered as single dose measured up to 24 hrs post dose by LC-MS/MS analysis. It counts as ADME, organism-based. As to conditions: in vivo, read-out: Vdss.
Data set [16] can be described thus: Oral bioavailability in Sprague-Dawley rat at 3 mg/kg administered via gavage as single dose measured up to 24 hrs post dose by LC-MS/MS analysis. It counts as ADME, organism-based. As to conditions: in vivo.
The nature of data set [17]: Cmax in C57BL6 mouse at 3 mg/kg, po administered as single dose via gavage measured up to 24 hrs post dose by LC-MS/MS analysis. It counts as ADME, organism-based. Details: dose 3 mg/kg, route oral. As to conditions: in vivo.
Data set [18] in a line: Tmax in C57BL6 mouse at 3 mg/kg, po administered as single dose measured up to 24 hrs post dose by LC-MS/MS analysis. It counts as ADME, organism-based. To be noted: in vivo.
Data set [19] is described as follows: Oral bioavailability in C57BL6 mouse at 3 mg/kg administered as single dose via gavage measured up to 24 hrs post dose by LC-MS/MS analysis. The class given is ADME, organism-based. To be noted: in vivo.
Data set [20] is described as follows: Cmax in cynomolgus monkey at 0.5 mg/kg, po administered as single dose measured up to 24 hrs post dose by LC-MS/MS analysis. The class given is ADME, organism-based, Macaca fascicularis. Also noted: dose 0.5 mg/kg, route oral. As to conditions: in vivo.
Data set [21] can be described thus: Tmax in cynomolgus monkey at 0.5 mg/kg, po administered as single dose measured up to 24 hrs post dose by LC-MS/MS analysis. The class given is ADME, organism-based, Macaca fascicularis. To be noted: in vivo.
The nature of data set [22]: Half life in cynomolgus monkey at 0.2 mg/kg, iv administered as single dose measured up to 24 hrs post dose by LC-MS/MS analysis. It counts as ADME, organism-based, Macaca fascicularis. As to conditions: in vivo.
The nature of data set [23]: Clearance in cynomolgus monkey at 0.2 mg/kg, iv administered as single dose measured up to 24 hrs post dose by LC-MS/MS analysis. It counts as ADME, organism-based, Macaca fascicularis. As to conditions: in vivo.
Data set [24] in a line: Volume of distribution at steady state in cynomolgus monkey at 0.2 mg/kg, iv administered as single dose measured up to 24 hrs post dose by LC-MS/MS analysis. The class given is ADME, organism-based, Macaca fascicularis. As to conditions: in vivo, read-out: Vdss.
Data set [25] in a line: Oral bioavailability in cynomolgus monkey at 0.5 mg/kg administered via gavage as single dose measured up to 24 hrs post dose by LC-MS/MS analysis. It counts as ADME, organism-based, Macaca fascicularis. To be noted: in vivo.

Structures are written as SMILES. Active and inactive are the calls of the source. The calls are words filed in the database; no cut-off is given here.

T1 sequence (O14842 whole entry): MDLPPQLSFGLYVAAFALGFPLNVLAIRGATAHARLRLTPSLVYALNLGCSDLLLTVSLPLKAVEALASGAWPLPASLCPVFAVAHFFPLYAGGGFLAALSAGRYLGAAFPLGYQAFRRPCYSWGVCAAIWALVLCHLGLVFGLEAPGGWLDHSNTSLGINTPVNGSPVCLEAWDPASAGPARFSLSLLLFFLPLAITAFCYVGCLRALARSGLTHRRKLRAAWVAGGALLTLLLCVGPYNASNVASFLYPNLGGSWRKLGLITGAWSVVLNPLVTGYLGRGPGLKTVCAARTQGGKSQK

What is called EC50 is the concentration needed to bring the measured effect to its halfway point. On to `COc1ccc(F)c(N2CC[C@@H](Oc3ccc(N4N=C(C(F)(F)F)[C@@H](C)[C@@H]4CC(=O)O)cc3)[C@H](F)C2)c1`, for which the EC50 in data set [1] amounted to 70 nM.
On the same count and under the same terms, then `COc1ccc(Cl)c(N2CCC(Oc3ccc(N4N=C(C(F)(F)F)[C@@H](C)[C@@H]4CC(=O)O)cc3)CC2)c1`, with 100 nM.
For the compound `COc1ccc(F)c(N2CCC(Cc3ccc(N4C[C@H](C(F)(F)F)C[C@@H]4CC(=O)O)cc3)CC2)c1`, in data set [2], the outcome was Active.
As for `COc1cc(N2CCC(Oc3ccc(N4N=C(C(F)(F)F)[C@@H](C)[C@@H]4CC(=O)O)cc3)CC2)c(F)cn1`, the 50% effective concentration (EC50) in data set [1] was 150 to 180 nM.
With `COc1ccc(F)c(-c2ccc(Cc3ccc(N4N=C(C(F)(F)F)[C@@H](C)[C@@H]4CC(=O)O)cc3)c(C)c2)c1`, the EC50 in data set [3] was found to be 2600 nM.
For the compound `CCOc1cc(N2CC[C@@H](Oc3ccc(N4N=C(C(F)(F)F)[C@@H](C)[C@@H]4CC(=O)O)cc3)[C@H](C)C2)c(Cl)cn1`, in data set [1], the EC50 is 190 to 250 nM.
The same measure, in the same setting: then `C[C@@H]1C(C(F)(F)F)=NN(c2ccc(OC3CCN(c4ccc(F)cc4)CC3)cc2)[C@H]1CC(=O)O`, with 2550 to 2730 nM.
Turning to `COc1ccc(F)c(N2CCC(Oc3ccc(N4CCC[C@@H]4CC(=O)O)cc3)CC2)c1`, the concentration giving a half-maximal response (EC50) in [1] was in the range of 1200 to 2600 nM. Further, in data set [2], the outcome was Active.
For orientation: half-life means how long it takes for the measured level to halve. The term Cmax denotes the maximum level reached in the sampled fluid or tissue. As usually defined, the Tmax is the time at which the peak concentration occurs. The term bioavailability denotes dose-corrected exposure relative to a reference, in per cent. `COc1ccc(F)c(N2CCC(Oc3ccc(N4N=C(C(F)(F)F)[C@@H](C)[C@@H]4CC(=O)O)cc3)CC2)c1`: the EC50 in data set [1] is 110 nM; in data set [3], > 50000 nM. The Stability is 42% in the data set with Liver [4] and 27% in the data set on Liver [6]. Also, the t1/2 with Liver [5] worked out at 0.8 h; in the data set on Liver [7], 0.383 h. Moreover, the half-life in data set [8] is 1.5 h; in data set [13] it was 1.4 h; in [22], 5.3 h. Besides, the clearance in data set [9] was determined as 6 mL/min/kg; in [14], 17 mL/min/kg; in [23], 6.6 mL/min/kg. Moreover, the results for the Vd in [10], in data set [15] and in data set [24] were 0.8 L/kg, 0.6 L/kg and 1.7 L/kg, respectively. Moreover, the Cmax in [11] amounted to 1100 nM; in data set [17], 3400 nM; in data set [20] it was 200 nM. The figures for the Tmax in data set [12], in data set [18] and in [21] were 0.7 h, 1 h and 2 h, respectively. Further, the bioavailability in [16] worked out at 36%; in data set [19], 96%; in [25], 66%.
`CCOc1ccc(F)c(N2CCC(Oc3ccc(N4N=C(C(F)(F)F)[C@@H](C)[C@@H]4CC(=O)O)cc3)CC2)c1`: the EC50 in [1] was found to be 220 nM.
With `COc1ccc(F)c(N2CCC(Oc3ccc(N4C[C@H](C(F)(F)F)C[C@@H]4CC(=O)O)cc3)CC2)c1`, the outcome in data set [2] was Active.

For the origin of these results see ChEMBL document CHEMBL4020824, “Discovery of Potent and Orally Bioavailable Dihydropyrazole GPR40 Agonists” (J Med Chem, 2018).
